Data: ChEMBL document CHEMBL1139596, “Non-competitive inhibitors of metabotropic glutamate receptor 5 (mGluR5)” (Bioorg Med Chem Lett, 2005)

Biological target: Metabotropic glutamate receptor 5 (Homo sapiens) (UniProt P41594)
Assay: Percent inhibition against metabotropic glutamate receptor 5 (mGluR5) at 10 uM

Chain of Metabotropic glutamate receptor 5 (Homo sapiens) (P41594 21-1212 limits assumed): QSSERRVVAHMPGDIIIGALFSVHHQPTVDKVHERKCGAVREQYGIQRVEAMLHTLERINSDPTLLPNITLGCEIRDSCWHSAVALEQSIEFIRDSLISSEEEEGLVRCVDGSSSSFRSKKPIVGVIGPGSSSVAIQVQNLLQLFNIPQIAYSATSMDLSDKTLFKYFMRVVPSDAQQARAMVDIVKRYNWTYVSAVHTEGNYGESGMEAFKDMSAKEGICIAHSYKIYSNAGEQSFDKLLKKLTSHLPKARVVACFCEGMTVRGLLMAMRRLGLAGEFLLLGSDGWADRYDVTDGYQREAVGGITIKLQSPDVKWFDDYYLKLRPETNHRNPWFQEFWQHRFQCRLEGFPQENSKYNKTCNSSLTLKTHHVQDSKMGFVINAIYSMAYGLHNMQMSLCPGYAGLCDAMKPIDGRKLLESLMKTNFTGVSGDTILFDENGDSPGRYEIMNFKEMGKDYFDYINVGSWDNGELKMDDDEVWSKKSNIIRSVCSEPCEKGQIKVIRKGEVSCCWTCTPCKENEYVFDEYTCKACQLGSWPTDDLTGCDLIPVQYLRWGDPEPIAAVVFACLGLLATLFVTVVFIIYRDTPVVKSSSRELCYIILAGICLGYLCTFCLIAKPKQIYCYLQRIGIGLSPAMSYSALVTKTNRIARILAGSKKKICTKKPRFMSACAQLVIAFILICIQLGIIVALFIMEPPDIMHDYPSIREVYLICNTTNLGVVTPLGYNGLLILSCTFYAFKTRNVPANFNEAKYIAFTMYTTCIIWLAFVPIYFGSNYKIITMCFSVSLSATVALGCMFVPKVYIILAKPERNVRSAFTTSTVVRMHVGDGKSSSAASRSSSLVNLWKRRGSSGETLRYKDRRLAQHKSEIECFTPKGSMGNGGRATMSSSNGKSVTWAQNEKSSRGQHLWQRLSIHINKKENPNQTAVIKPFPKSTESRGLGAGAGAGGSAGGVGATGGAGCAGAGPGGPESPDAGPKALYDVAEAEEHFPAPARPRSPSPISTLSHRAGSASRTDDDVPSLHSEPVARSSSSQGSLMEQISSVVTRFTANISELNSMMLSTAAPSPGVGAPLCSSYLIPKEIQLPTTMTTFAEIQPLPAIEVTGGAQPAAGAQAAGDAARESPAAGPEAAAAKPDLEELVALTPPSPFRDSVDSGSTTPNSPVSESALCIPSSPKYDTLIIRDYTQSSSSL

Cc1ccc(NCC(=O)Nc2ccc(N3C(=O)C4CC=CCC4C3=O)cc2)cc1C (stereo not drawn) and Cc1ccc(NC(=O)Nc2ccc(N3C(=O)C4CC=CCC4C3=O)cc2)cc1C (stereo not drawn) cannot be ordered by inhibition: under 35% for the first, under 35% for the second.

Cc1ccc(C(=O)CN2C(=O)c3ccc(N4C(=O)C5CC=CCC5C4=O)cc3C2=O)cc1C (stereo not drawn) and Cc1cc2c(cc1C)C(=O)N(NC(=O)c1ccc(N3C(=O)C4CC=CCC4C3=O)cc1)C2=O (stereo not drawn) cannot be ordered by inhibition: under 35% for the first, under 35% for the second.

Cc1ccc(NC(=O)c2ccc(N3C(=O)C4CC=CCC4C3=O)cc2)cc1C (stereo not drawn) and Cc1ccc(CNC(=O)c2ccc(N3C(=O)C4CC=CCC4C3=O)cc2)cc1C (stereo not drawn) cannot be ordered by inhibition: under 35% for the first, under 35% for the second.

Cc1ccc(CNC(=O)Nc2ccc(N3C(=O)C4CC=CCC4C3=O)cc2)cc1C (stereo not drawn) and Cc1ccc(NC(=O)NCc2ccc(N3C(=O)C4CC=CCC4C3=O)cc2)cc1C (stereo not drawn) cannot be ordered by inhibition: under 35% for the first, under 35% for the second.

Cc1ccc(OCCNC(=O)c2ccc(N3C(=O)C4CC=CCC4C3=O)cc2)cc1C (stereo not drawn) and Cc1ccc(OCCCNC(=O)c2ccc(N3C(=O)C4CC=CCC4C3=O)cc2)cc1C (stereo not drawn) cannot be ordered by inhibition: under 35% for the first, under 35% for the second.

Going from O=C(COC(=O)c1ccc(N2C(=O)C3CC=CCC3C2=O)cc1)c1ccc2c(c1)OCO2 (stereo not drawn) to O=C(COC(=O)c1ccc(N2C(=O)C3CC=CCC3C2=O)cc1)c1ccccc1 (stereo not drawn), the inhibition falls from 21% to 18%.

First: COc1ccc(C(=O)COC(=O)c2ccc(N3C(=O)C4CC=CCC4C3=O)cc2)cc1 (stereo not drawn)
Second: CC1(C)CCC(C)(C)c2cc(C(=O)COC(=O)c3ccc(N4C(=O)C5CC=CCC5C4=O)cc3)ccc21 (stereo not drawn)
The inhibition of the first is higher: 39% for the first, 32% for the second.

Cc1ccc(C2CN(C(=O)c3ccc(N4C(=O)C5CC=CCC5C4=O)cc3)CCO2)cc1C (stereo not drawn) and Cc1ccc(C(=O)N2CCCN2C(=O)c2ccc(N3C(=O)C4CC=CCC4C3=O)cc2)cc1C (stereo not drawn) cannot be ordered by inhibition: under 35% for the first, under 35% for the second.

Compared with Cc1ccc(C(=O)COC(=O)c2ccc(NC(=O)C3CC=CCC3C(=O)O)cc2)cc1C (stereo not drawn), Cc1ccc(C(=O)COC(=O)c2ccc(N3CCCC3=O)cc2)cc1C is higher in inhibition: 34% for the first, 38% for the second.

Cc1ccc(CCNC(=O)c2ccc(N3C(=O)C4CC=CCC4C3=O)cc2)cc1C (stereo not drawn) and Cc1ccc(C(=O)CNC(=O)c2ccc(N3C(=O)C4CC=CCC4C3=O)cc2)cc1C (stereo not drawn) cannot be ordered by inhibition: under 35% for the first, under 35% for the second.

Going from Cc1ccc(C(=O)COC(=O)c2ccc(N3C(=O)c4ccncc4C3=O)cc2)cc1C to Cc1ccc2c(c1)C(=O)N(c1ccc(C(=O)OCC(=O)c3ccc(C)c(C)c3)cc1)C2=O, the inhibition falls from 33% to 28%.

Cc1ccc(C(=O)CN(C)C(=O)c2ccc(N3C(=O)C4CC=CCC4C3=O)cc2)cc1C (stereo not drawn) and Cc1ccc(C(=O)NNC(=O)c2ccc(N3C(=O)C4CC=CCC4C3=O)cc2)cc1C (stereo not drawn) cannot be ordered by inhibition: under 35% for the first, under 35% for the second.

First: Cc1ccc(C(=O)COC(=O)c2ccc(N3C(=O)COCC3=O)cc2)cc1C
Second: Cc1ccc(C(=O)COC(=O)c2ccc(N3C(=O)C4=C(CCC4)C3=O)cc2)cc1C
The inhibition of the first is higher: 41% for the first, 10% for the second.

Compound Cc1ccc(C(=O)COCc2ccc(N3C(=O)C4CC=CCC4C3=O)cc2)cc1C (stereo not drawn) has an inhibition of under 35%.

Biological target: not listed separately
Assay: Inhibitory activity against metabotropic glutamate receptor 5 (mGluR5)
Outline: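 Functional FLIPR assay in CHO cells transfected with mGlu5 receptor.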

Cc1ccc(C(=O)COC(=O)c2ccc(N3C(=O)[C@@H]4CCCC[C@H]4C3=O)cc2)cc1C and Cc1ccc(C(=O)COC(=O)c2ccc(N3C(=O)[C@H]4CCCC[C@H]4C3=O)cc2)cc1C are within 1.5-fold of each other in Ki: 0.15 µM for the first, 0.19 µM for the second.

First: O=C(COC(=O)c1ccc(N2C(=O)C3CC=CCC3C2=O)cc1)c1ccc(N2CCCC2)cc1 (stereo not drawn)
Second: O=C(COC(=O)c1ccc(N2C(=O)C3CC=CCC3C2=O)cc1)c1ccc(N2CCOCC2)cc1 (stereo not drawn)
The Ki of the first is 3.1-fold lower: 1.09 µM for the first, 3.36 µM for the second.

Going from Cc1ccc(C(=O)COC(=O)c2ccc(N3C(=O)C4CC=CCC4C3=O)cc2)cc1C (stereo not drawn) to Cc1ccc(C(=O)COC(=O)c2ccc(N3C(=O)C4CC=CCC4C3=O)cc2)cc1[N+](=O)[O-] (stereo not drawn), the Ki rises from 0.172 µM to 3.79 µM (22-fold).

Cc1ccc(C(=O)COC(=O)c2ccc(N3C(=O)C4CC(Br)C(Br)CC4C3=O)cc2)cc1C (stereo not drawn) and Cc1ccc(C(=O)COC(=O)c2ccc(N3C(=O)C4CCC(C)CC4C3=O)cc2)cc1C (stereo not drawn) are within 1.5-fold of each other in Ki: 0.098 µM for the first, 0.113 µM for the second.

CC1=CC(=O)N(c2ccc(C(=O)OCC(=O)c3ccc(C)c(C)c3)cc2)C1=O and CC1=C(C)C(=O)N(c2ccc(C(=O)OCC(=O)c3ccc(C)c(C)c3)cc2)C1=O are within 1.5-fold of each other in Ki: 4.79 µM for the first, 6.43 µM for the second.

COc1ccc(C(=O)COC(=O)c2ccc(N3C(=O)C4CC=CCC4C3=O)cc2)cc1[N+](=O)[O-] (stereo not drawn) and COc1ccc(C(=O)COC(=O)c2ccc(N3C(=O)C4CC=CCC4C3=O)cc2)cc1OC (stereo not drawn) are within 1.5-fold of each other in Ki: 1.68 µM for the first, 1.6 µM for the second.

Compared with O=C(COC(=O)c1ccc(N2C(=O)C3CC=CCC3C2=O)cc1)c1ccc(C2CCCCC2)cc1 (stereo not drawn), Cc1ccc(C(=O)COC(=O)c2ccc(N3C(=O)C4CC=CCC4C3=O)cc2)cc1 (stereo not drawn) is 1.9-fold lower in Ki: 18 µM for the first, 9.47 µM for the second.

Compared with CC1=CCC2C(=O)N(c3ccc(C(=O)OCC(=O)c4ccc(C)c(C)c4)cc3)C(=O)C2C1 (stereo not drawn), Cc1ccc(C(=O)COC(=O)c2ccc(N3C(=O)CC(C)C3=O)cc2)cc1C (stereo not drawn) is 1.9-fold higher in Ki: 0.216 µM for the first, 0.411 µM for the second.

Going from O=C(COC(=O)c1ccc(N2C(=O)C3CC=CCC3C2=O)cc1)c1ccc2c(c1)OCCO2 (stereo not drawn) to O=C(COC(=O)c1ccc(N2C(=O)C3CC=CCC3C2=O)cc1)c1ccc2c(c1)CCC2 (stereo not drawn), the Ki falls from 2.04 µM to 0.401 µM (5.1-fold). The second binds more tightly here.

First: Cc1ccc(C(=O)COC(=O)c2ccc(N3C(=O)CCCC3=O)cc2)cc1C
Second: Cc1ccc(C(=O)COC(=O)c2ccc(N3C(=O)CCC3=O)cc2)cc1C
The Ki of the first is 6.5-fold higher: 3.27 µM for the first, 0.506 µM for the second.

Going from O=C(COC(=O)c1ccc(N2C(=O)C3CC=CCC3C2=O)cc1)c1ccc2c(c1)CCCC2 (stereo not drawn) to O=C(COC(=O)c1ccc(N2C(=O)C3CC=CCC3C2=O)cc1)c1ccc2ccccc2c1 (stereo not drawn), the Ki rises from 0.171 µM to 0.303 µM (1.8-fold).

Going from Cc1ccc(C(=O)COC(=O)c2ccc(N3C(=O)C4C5C=CC(C5)C4C3=O)cc2)cc1C (stereo not drawn) to Cc1ccc(C(=O)COC(=O)c2ccc(N3C(=O)CC(C)CC3=O)cc2)cc1C, the Ki rises from 1.01 µM to 1.84 µM (1.8-fold). The first binds more tightly here.

Test system: not listed separately
Assay: Half life was determined; 1-2h
Type: ADME

Cc1ccc(C(=O)COC(=O)c2ccc(N3C(=O)C4CCC(C)CC4C3=O)cc2)cc1C (stereo not drawn) and Cc1ccc(C(=O)COC(=O)c2ccc(N3C(=O)CCC3=O)cc2)cc1C are the same in half-life: 2 h for the first, 2 h for the second.
